Article PMC7384521 (ACS chemical biology, 2020)

How the values were obtained:
ENL(YEATS)-HiBiT [1] = assay: HiBiT CETSA performed on pre-lysed cells; settings: cells lysed first, then treated; 37 °C
BRD4 bromodomain 1 (BD1) = assay: HTRF histone-binding assay, BRD4 BD1 with tetra-acetyl H4
Procedure, shortened: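 BRD4 BD1 (purchased, 10 nM) with 13.3 nM tetra-acetylated H4. Buffer was 25 mM HEPES pH 7, 20 mM NaCl, 0.2% Pluronic F-127, 0.05% BSA; detection used 1 nM Eu-anti-His antibody plus 8.9 nM APC-streptavidin. Compound added by pin tool and incubated 2 h or more. Read at 337 nm excitation as the 665/620 nm emission ratio; percent inhibition relative to vehicle (maximum) and no-peptide (minimum) controls.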

endogenous ENL protein = assay: Immunoblot-based CETSA on endogenous ENL; assay type: cell-based; settings: 80 μM, OCI/AML-2 cells, 1 hr
Procedure, shortened: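 CETSA on endogenous ENL followed a previously published protocol. Immunoblot detection used an anti-ENL rabbit monoclonal antibody (D9M4B) and an anti-GAPDH mouse monoclonal antibody (6C5).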

AF9 YEATS = biological target: T1, AF9 YEATS (Homo sapiens, UniProt P42568); assay: HTRF histone-binding assay, AF9 YEATS with H3K27cr; settings: read-out: IC50, HTRF AF9 YEATS crotonyl-lysine recognition
T1 sequence (P42568 1-138 limits assumed): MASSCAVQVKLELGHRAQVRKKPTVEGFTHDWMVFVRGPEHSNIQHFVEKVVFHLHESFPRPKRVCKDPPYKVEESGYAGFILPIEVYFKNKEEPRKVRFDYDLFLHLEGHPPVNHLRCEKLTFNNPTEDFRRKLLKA
Procedure, shortened: (§1)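 HTRF in 25 mM HEPES pH 7, 20 mM NaCl, 0.2% Pluronic F-127, 0.05% BSA, with 1 nM Eu-anti-His antibody and 8.9 nM APC-streptavidin. ENL: recombinant His-tagged ENL YEATS(1-148), 5 nM, with 13.3 nM biotinylated H3(13-32)K27cr. AF9: purchased AF9 YEATS, 5 nM, with 100 nM of the same peptide. Compound pin-transferred, incubated ≥2 h; 337 nm excitation, 665/620 nm ratio; percent inhibition scaled to vehicle (max) and no-peptide (min) wells.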

ENL(YEATS)-HiBiT [2] = assay: HiBiT CETSA; assay type: cell-based
ENL YEATS [3] = biological target: T2, ENL YEATS (Homo sapiens, UniProt Q03111); assay: HTRF histone-binding assay, ENL YEATS with H3K27cr
T2 sequence (Q03111 1-148): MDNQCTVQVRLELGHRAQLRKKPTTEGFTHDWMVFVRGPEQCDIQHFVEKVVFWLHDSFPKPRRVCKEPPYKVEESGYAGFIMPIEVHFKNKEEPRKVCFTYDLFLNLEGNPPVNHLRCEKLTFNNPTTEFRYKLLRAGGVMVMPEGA
Procedure, shortened: as §1

YEATS4/GAS41 = assay: Biolayer interferometry, immobilized biotin-YEATS4; assay type: binding; settings: BLI
ENL YEATS [4] = biological target: T2, ENL YEATS; assay: MALDI-TOF mass spectrometry for covalent adducts; settings: high-resolution MALDI-TOF
full-length ENL-HiBiT = assay: HiBiT CETSA melt curve of full-length ENL-HiBiT; assay type: cell-based; settings: HEK293T cells
SMARCA4(BD)-HiBiT = assay: HiBiT CETSA of SMARCA4; assay type: cell-based; settings: for luminescence of SMARCA4(BD)-HiBiT: OCI/AML-2 cells, 37 °C
Procedure, shortened: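 SMARCA4 bromodomain (residues 1426-1531) fused to HiBiT, stably expressed in OCI/AML-2 cells (alpha-MEM, 20% FBS) by lentiviral spinoculation: 2,000 rpm, 1 h, room temperature, 8 μg/mL polybrene. Cells were drug-treated at 37 °C without heating. Raw luminescence was read after adding Nano-Glo HiBiT lytic detection reagent.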

AF9(YEATS)-HiBiT = assay: ITDR at 37 °C of AF9; assay type: cell-based; settings: OCI/AML-2 cells, 1 hour

crotonylated histone peptide: peptide substrate, H3K27cr, used to treat cell lysates
luminescence of ENL(YEATS)-HiBiT in cell lysates (ENL(YEATS)-HiBiT [1]): luminescence was increased

O=C(/C=C/c1ccc(-n2ccnc2)cc1)N1CCN(C(=O)c2ccco2)CC1 [sCGT990]
inhibition of BRD4 BD1 association with tetra-acetyl H4 (BRD4 bromodomain 1 (BD1)): does not inhibit | stabilization of endogenous ENL by immunoblot-based CETSA (endogenous ENL protein): weak, if any, stabilization | IC50 (AF9 YEATS): 62 µM | concentration required to reliably elevate ENL(YEATS)-HiBiT luminescence (ENL(YEATS)-HiBiT [2]; living cells, dose-response): 80 µM | IC50, HTRF ENL YEATS association with H3K27cr (ENL YEATS [3]): 19 µM | binding to YEATS4/GAS41 (YEATS4/GAS41): does not efficiently bind | covalent adducts with ENL YEATS (ENL YEATS [4]): unable to identify covalent adducts

C[C@H]1CCCN1Cc1nc2cc(NC(=O)c3ccc4c(cnn4C)c3)ccc2[nH]1 [SGC-iMLLT]
luminescence-based melt curve of full-length ENL-HiBiT (full-length ENL-HiBiT): did not affect | ITDR luminescence, wild-type ENL YEATS (ENL(YEATS)-HiBiT [2]; 37 °C, HEK293T cells, 1 hour): dose-responsive increases in luminescence | CETSA melt curve of ENL(YEATS)-HiBiT (ENL(YEATS)-HiBiT [2]; HEK293T cells, 1-hour treatment, luminescence normalized to 37 °C): rightward shift | luminescence of ENL(YEATS)-HiBiT in cell lysates (ENL(YEATS)-HiBiT [1]): luminescence was increased | luminescence of SMARCA4(BD)-HiBiT (SMARCA4(BD)-HiBiT): no such effect | ITDR luminescence, AF9(YEATS)-HiBiT (AF9(YEATS)-HiBiT): dose-dependent increases in luminescence

O=C(/C=C/N1C[C@H]2C[C@@H]1CN2c1ccccn1)c1ccccc1O [PFI-3]
concentration required to elevate the luminescence from SMARCA4(BD)-HiBiT (SMARCA4(BD)-HiBiT; ITDR): 80 µM | luminescence of SMARCA4(BD)-HiBiT (SMARCA4(BD)-HiBiT): able to elevate luminescence
